Molecular target: rat lens ALR2 (Rattus norvegicus, UniProt P07943)
Assay: ALR2 enzyme inhibition assay
Format: biochemical
Conditions: ratio IC50 ALR1 / IC50 ALR2; called SF in text
Procedure, shortened: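 Rat lens enzyme (male Wistar) was partially purified: homogenised in cold water, spun at 10.000 g, fractionated with ammonium sulfate (40/50/75%). Substrate was D,L-glyceraldehyde in 0.067 M phosphate, pH 6.2, at 30 °C. Substrate started the reaction, and a substrate-free blank corrected NADPH oxidation. Test compound was in NaHCO3 or DMSO (1% final). IC50 came from least-squares fit of the linear semilog portion (25–75% inhibition), at least two experiments. The selectivity index was calculated against kidney-enzyme IC50.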

Compound	Selectivity index (ALR1/ALR2)
COc1ccc2nc(/N=C3/NC(=O)C(=Cc4ccc(O)cc4)S3)sc2c1 [Compound 2, (Z)-5-(4-hydroxybenzylidene)-2-((6-methoxybenzo[d]thiazol-2-yl)imino)thiazolidin-4-one]	< 1
COc1ccc2nc(/N=C3/NC(=O)C(=Cc4ccc(O)c(OC)c4)S3)sc2c1 [Compound 4, (Z)-5-(4-hydroxy-3-methoxybenzylidene)-2-((6-methoxybenzo[d]thiazol-2-yl)imino) thiazolidin-4-one]	< 1
COc1ccc(/C=C2\SC(=Nc3nc4ccc(OC)cc4s3)NC2=O)cc1 [Compound 3, (Z)-2-((6-methoxybenzo[d]thiazol-2-yl)imino)-5-(4-methoxybenzylidene)thiazolidin-4-one]	< 1
